Results of several laboratories.
Lines come from different studies, so protocols differ.
MTNR1A: Melatonin receptor type 1A (MTNR1A, Homo sapiens, UniProt P48039)

| SMILES | target | assay | system | conditions | quantity | result |
| --- | --- | --- | --- | --- | --- | --- |
| Cc1nn(C)cc1-c1nc2c(N3CCN(Cc4ccc(Cl)cc4)CC3)c(Cl)cnc2[nH]1 | Tyrosine-protein kinase receptor Tie-1 (TIE1, Homo sapiens, UniProt P35590) | binding, competition with immobilised ligand |  | 1 µM | remaining binding | 47% |
| CCN(CC)CCCC[C@H](NC(=O)[C@H](CC(C)C)NC(=O)[C@H](C)NC(=O)[C@H](Cc1ccccc1)NC(=O)c1ccc(C(C)(C)C)cc1)C(=O)N[C@@H](CO)C(=O)OC | BRWD3 (Homo sapiens, UniProt Q6RI45) | thermal stability, DSF |  | 25 µM | ΔTm | -0.57 °C |
| Nc1ncc(-c2nc(N3CCOCC3)nc(N3CCOCC3)n2)c(C(F)F)n1 | Aurora kinase A (AURKA, Homo sapiens, UniProt O14965) | binding, competition with immobilised ligand |  | 10 µM | remaining binding | 52% |
| COc1ccc2cccc(C(CO)CNC(=O)CF)c2c1 (centres unmarked) | MTNR1A | β-arrestin recruitment, agonist | CHO-K1 | 90 min | Emax | 101% |
| COc1ncccc1-c1cnn2ccc(N3CCN(C(=O)OC(C)C)CC3)nc12 | BMP-2-inducible protein kinase (BMP2K, Homo sapiens, UniProt Q9NSY1) | binding, competition with immobilised ligand |  | 1 µM | remaining binding | 3.5% |
| COCc1c(-c2cc3cc(C)cc(OC)c3s2)c2c(N)ncnn2c1CN1CCNC(=O)C1 | 5-hydroxytryptamine receptor 2C (HTR2C, Homo sapiens, UniProt P28335) | ligand displacement, radioligand |  | 10 µM | inhibition | 30% |
| C#Cc1n[nH]c2c(-c3cn([C@@H](C)c4ccccn4)c(=O)[nH]c3=O)cc(F)cc12 | Aurora kinase C (AURKC, Homo sapiens, UniProt Q9UQB9) | enzyme activity, inhibitor |  | 0.1 µM | inhibition | 1.4% |
| COc1ccc2[nH]cc(CCNC(=O)CI)c2c1 | MTNR1A | β-arrestin recruitment, agonist | CHO-K1 | 90 min | Emax | 92% |
